Source: ChEMBL document CHEMBL4190330, “Discovery of Potent and Selective A2A Antagonists with Efficacy in Animal Models of Parkinson's Disease and Depression” (ACS Med Chem Lett, 2017)
The source made the active and inactive calls. No cut-off for these calls is given here.

How the values were obtained:
Adenosine receptor A2a = Adenosine receptor A2a (Homo sapiens, UniProt P29274); assay: Displacement of [3H]ZM241385 from human A2A receptor expressed in HEK293 cell membranes after 90 mins radioligand binding assay
Adenosine receptor A2a, sequence (P29274 whole entry): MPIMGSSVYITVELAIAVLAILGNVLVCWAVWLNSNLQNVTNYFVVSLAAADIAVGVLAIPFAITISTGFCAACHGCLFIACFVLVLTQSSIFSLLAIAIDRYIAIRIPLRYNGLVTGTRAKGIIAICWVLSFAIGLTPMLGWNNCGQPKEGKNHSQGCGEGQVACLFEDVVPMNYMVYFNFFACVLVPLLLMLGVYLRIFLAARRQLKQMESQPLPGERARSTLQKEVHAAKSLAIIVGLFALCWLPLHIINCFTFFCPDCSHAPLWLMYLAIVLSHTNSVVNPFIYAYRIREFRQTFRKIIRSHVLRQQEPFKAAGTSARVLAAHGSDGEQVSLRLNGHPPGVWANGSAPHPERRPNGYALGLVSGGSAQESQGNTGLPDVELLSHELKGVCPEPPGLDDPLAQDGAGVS
In short: (§1)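 Membranes from HEK-293 cells overexpressing the relevant human adenosine receptor subtype; all points in triplicate; Ki derived from 8-concentration IC50 curves.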

Adenosine receptor A1 = target: T1, Adenosine receptor A1 (Homo sapiens, UniProt P30542); assay: Displacement of [3H]-DPCPX from human A1 receptor expressed in HEK293 cell membranes after 90 mins radioligand binding assay; in short: as §1
T1 sequence (P30542 whole entry): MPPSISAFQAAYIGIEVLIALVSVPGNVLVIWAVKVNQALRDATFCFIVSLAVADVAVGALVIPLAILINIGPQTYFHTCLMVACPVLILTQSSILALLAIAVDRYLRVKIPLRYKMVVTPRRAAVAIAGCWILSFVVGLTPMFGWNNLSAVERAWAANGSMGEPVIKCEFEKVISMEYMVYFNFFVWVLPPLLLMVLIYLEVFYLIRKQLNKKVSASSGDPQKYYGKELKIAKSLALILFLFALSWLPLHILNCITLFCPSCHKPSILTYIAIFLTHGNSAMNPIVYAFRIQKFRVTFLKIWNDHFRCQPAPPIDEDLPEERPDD

Homo sapiens [1] = species on record: Homo sapiens; assay: Selectivity ratio of Ki for displacement of [3H]-DPCPX from human A1 receptor expressed in HEK293 cell membranes to Ki for displacement of [3H]ZM241385 from human A2A receptor expressed in HEK293 cell membranes
In short: (§2)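 Radioligand binding used membranes from HEK-293 cells overexpressing each human adenosine receptor isoform. Points were run in triplicate, and 8-concentration IC50 curves were plotted to give Ki. The selectivity value is the Ki at the off-target isoform divided by the Ki at hA2A.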

Homo sapiens [2] = species on record: Homo sapiens; assay: Selectivity ratio of Ki for displacement of [3H]-HEMADO from human A3 receptor expressed in HEK293 cell membranes to Ki for displacement of [3H]ZM241385 from human A2A receptor expressed in HEK293 cell membranes; in short: as §2
[3] = target: T2, Adenosine receptor A1 (Homo sapiens) (UniProt P30542); assay: Antagonist activity at human adenosine A1 receptor expressed in HEK293 cell membranes assessed as inhibition of CPA/forskolin-induced cAMP level at 10 uM pretreated for 15 mins followed by agonist addition for 15 mins and subsequent forskolin stimulation measured after 30 mins by HTRF assay; assay type: functional, cell-based
T2 sequence (whole entry): T1 sequence (P30542 whole entry)
In short: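 HTRF cAMP functional assay on the human receptor isoform, run in triplicate at 12 concentrations with a top concentration of 10 µM, in two independent experiments. Inhibition at 10 µM is recorded where no Ki could be derived.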

[4] = Metabolic stability in mouse liver microsomes assessed as metabolic rate; assay type: ADME, microsome
In short: (§3)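 Liver microsomes (mouse, rat, dog, human) at 0.125 mg/mL protein; metabolic rate expressed as nmol/min/mg.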

[5] = Metabolic stability in dog liver microsomes assessed as metabolic rate; assay type: ADME, Canis lupus familiaris, microsome; in short: as §3
[6] = Permeability across basolateral to apical side in human Caco2 cells; assay type: ADME, cell-based; details: caco-2
[7] = Protein binding in mouse plasma; assay type: ADME, cell-free; details: read-out: PPB (converted)
[8] = Protein binding in rat plasma; assay type: ADME, cell-free; details: read-out: PPB (converted)
[9] = Protein binding in dog plasma; assay type: ADME, cell-free, Canis lupus familiaris; details: read-out: PPB (converted)
[10] = Protein binding in human plasma; assay type: ADME, cell-free; details: read-out: PPB (converted)
HepG2 = assay: Cytotoxicity against human HepG2 cells after 24 hrs by MTT assay; assay type: cell-based; details: HepG2, 24 h
[11] = target: T3, Nuclear receptor subfamily 1 group I member 2 (Homo sapiens, UniProt O75469); assay: Transactivation of recombinant human PXR expressed in HepG2 cells after 42 hrs by dual luciferase reporter gene assay; assay type: ADME, cell-based
T3 sequence (O75469 whole entry): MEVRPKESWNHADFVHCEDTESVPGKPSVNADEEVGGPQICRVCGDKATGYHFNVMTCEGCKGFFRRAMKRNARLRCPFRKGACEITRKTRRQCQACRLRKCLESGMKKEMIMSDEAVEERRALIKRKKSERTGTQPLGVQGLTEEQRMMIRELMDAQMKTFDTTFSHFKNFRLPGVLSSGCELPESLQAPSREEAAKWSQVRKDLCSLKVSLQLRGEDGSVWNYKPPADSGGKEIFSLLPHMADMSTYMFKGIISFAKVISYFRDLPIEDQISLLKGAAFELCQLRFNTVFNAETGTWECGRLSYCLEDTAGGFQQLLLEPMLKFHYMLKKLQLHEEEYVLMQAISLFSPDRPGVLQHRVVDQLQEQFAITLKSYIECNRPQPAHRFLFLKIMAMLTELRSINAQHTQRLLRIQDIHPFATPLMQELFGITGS

hERG = hERG (Homo sapiens, UniProt Q12809); assay: Inhibition of human ERG at 3 uM relative to control
hERG, sequence (Q12809 whole entry): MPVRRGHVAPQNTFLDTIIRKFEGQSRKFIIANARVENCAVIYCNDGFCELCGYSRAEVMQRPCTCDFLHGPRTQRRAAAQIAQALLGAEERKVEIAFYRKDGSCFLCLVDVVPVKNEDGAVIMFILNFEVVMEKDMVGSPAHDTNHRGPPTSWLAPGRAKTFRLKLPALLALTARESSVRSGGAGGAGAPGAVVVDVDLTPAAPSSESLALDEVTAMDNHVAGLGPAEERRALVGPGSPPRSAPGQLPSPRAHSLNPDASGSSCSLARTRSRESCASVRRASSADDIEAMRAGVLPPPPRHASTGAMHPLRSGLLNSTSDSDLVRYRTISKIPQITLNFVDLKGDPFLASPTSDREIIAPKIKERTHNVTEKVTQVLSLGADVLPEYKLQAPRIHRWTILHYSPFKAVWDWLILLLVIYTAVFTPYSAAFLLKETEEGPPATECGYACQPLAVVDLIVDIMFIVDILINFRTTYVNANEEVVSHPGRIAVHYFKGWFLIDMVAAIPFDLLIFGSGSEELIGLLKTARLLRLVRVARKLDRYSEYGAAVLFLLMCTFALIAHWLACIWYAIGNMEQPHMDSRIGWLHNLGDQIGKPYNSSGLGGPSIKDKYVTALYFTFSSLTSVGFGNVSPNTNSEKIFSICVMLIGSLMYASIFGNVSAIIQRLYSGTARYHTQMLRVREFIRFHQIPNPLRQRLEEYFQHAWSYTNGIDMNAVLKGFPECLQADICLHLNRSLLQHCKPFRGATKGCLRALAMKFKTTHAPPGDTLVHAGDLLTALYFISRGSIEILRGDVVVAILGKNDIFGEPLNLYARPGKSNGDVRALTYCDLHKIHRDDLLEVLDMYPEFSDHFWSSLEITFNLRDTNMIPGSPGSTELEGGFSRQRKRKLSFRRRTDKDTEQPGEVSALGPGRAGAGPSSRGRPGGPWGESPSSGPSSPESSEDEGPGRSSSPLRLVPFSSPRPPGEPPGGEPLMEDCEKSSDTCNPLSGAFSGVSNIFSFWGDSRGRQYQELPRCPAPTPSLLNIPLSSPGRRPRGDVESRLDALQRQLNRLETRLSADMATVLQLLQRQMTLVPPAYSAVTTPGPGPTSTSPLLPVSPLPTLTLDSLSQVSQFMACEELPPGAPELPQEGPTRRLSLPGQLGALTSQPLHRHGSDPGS

[12] = AUC (0 to t) in Wistar rat at 3 mg/kg, iv by LC-MS/MS analysis; assay type: ADME, organism-based; details: in vivo
[13] = Volume of distribution at steady state in Wistar rat at 3 mg/kg, iv by LC-MS/MS analysis; assay type: ADME, organism-based; details: in vivo, read-out: Vdss
In short: (§4)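 Male Wistar rats, n = 4; iv dose 3 mg/kg in 10% NMP, 10% Cremophor EL, acetate buffer pH 4.2 q.s.; values are means.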

[14] = Systemic clearance in Wistar rat at 3 mg/kg, iv by LC-MS/MS analysis; assay type: ADME, organism-based; details: in vivo; in short: as §4
Rattus norvegicus [15] = assay: Anti-parkinson's activity in po dosed Wistar rat assessed as reversal of haloperidol-induced catalepsy measured after 1 to 4 hrs; assay type: functional, organism-based
In short: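 Haloperidol-induced catalepsy in rats; oral dosing; catalepsy scored at 1, 2 and 4 h; ED50 derived; mean ± SEM, n=6-7.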

Rattus norvegicus [16] = assay: Anti-parkinson's activity in po dosed 6-OHDA-lesioned Wistar rat assessed as increase in L-DOPA induced contralateral rotations measured up to 2 hrs; assay type: functional
In short: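 6-OHDA-lesioned rats given oral test doses; L-DOPA 4 mg/kg ip; contralateral rotations recorded up to 2 h, dosing 60 min prior; mean ± SEM, n=6-7; compared with L-DOPA-alone group.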

Rattus norvegicus [17] = assay: Toxicity in 6-OHDA-lesioned Wistar rat model of parkinson's disease assessed as induction of dyskinesia at 0.3 to 3 mg/kg, po administered twice daily for 21 days; assay type: organism-based; details: in vivo, 504 h
In short: (§5)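 6-OHDA-lesioned rats given oral test compound (0.3-3 mg/kg) with L-DOPA, repeated daily; abnormal involuntary movements scored; mean ± SEM, n=6-7.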

Rattus norvegicus [18] = assay: Protection against L-DOPA-induced dyskinesias in 6-OHDA-lesioned Wistar rat model of parkinson's disease assessed as reduction in abnormal involuntary movements at 0.3 to 3 mg/kg, po administered twice daily for 21 days measured every 7 days; assay type: functional, organism-based; in short: as §5
[19] = Metabolic stability in human liver microsomes assessed as metabolic rate; assay type: ADME, microsome; in short: as §3
Mus musculus = assay: Antidepressant-like activity in po dosed mouse assessed as reduction in immobility time treated 1 hr prior to testing measured last 4 mins of 6 mins test by forced swim test

## COCCOc1ccc(N2CCN(CCn3c(=O)n(C)c4c3nc(N)n3nc(-c5nccs5)nc43)CC2)cc1F
Adenosine receptor A2a
  Ki: 0.0015 µM
Adenosine receptor A1
  Ki: 1.7 µM
Homo sapiens [1]
  Ratio Ki: > 1100
Homo sapiens [2]
  Ratio Ki: > 3000
[3]
  inhibition: inactive
[4]
  Drug metabolism: 0.08 nmol/min/mg
[5]
  Drug metabolism: 0.04 nmol/min/mg
[6]
  permeability: Permeable
[7]
  fraction unbound: 0.49
[8]
  fraction unbound: 0.18
[9]
  fraction unbound: 0.22
[10]
  fraction unbound: 0.15
HepG2
  IC50: > 30 µM
[11]
  EC50: > 60 µM
hERG
  inhibition at 3 µM: 28%
[12]
  AUC(0-t): 3.6 µM·h
[13]
  Vd: 3.6 L/kg
[14]
  clearance: 45 mL/min/kg
Rattus norvegicus [15]
  Activity: Dose-dependent effect
  ED50: 4.49 mg/kg
Rattus norvegicus [16]
  Activity: Dose-dependent effect
  ED50: 1.2 mg/kg
Rattus norvegicus [17]
  Activity: Non-Toxic
Rattus norvegicus [18]
  Activity: Active
[19]
  Drug metabolism: 0.14 nmol/min/mg
Mus musculus
  ED50: 5.29 mg/kg
